# ChEMBL document CHEMBL1134485, “Diguanidino and "reversed" diamidino 2,5-diarylfurans as antimicrobial agents” (2001)
# Experiments:
# Candida albicans [1] = assay: In vitro minimum inhibitory concentration against Candida albicans.; assay type: functional
# Candida albicans [2] = assay: In vitro minimum fungicidal concentration against Candida albicans.; assay type: functional
# Procedure, shortened: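 Yeast MFC: after broth macrodilution (RPMI 1640/MOPS pH 7.0, 0.5 × 10³ to 2.5 × 10³ CFU/mL, 35 °C, 48 h or 72 h for C. neoformans, drug 100 to 0.09 µg/mL), 100 µL from tubes with complete inhibition plated on Sabouraud agar; lowest concentration yielding three or fewer colonies recorded.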
compound,measurement,setting,value
OC(Cn1cncn1)(Cn1cncn1)c1ccc(F)cc1F [FLUCONAZOLE],MIC,Candida albicans [1],6.25 µg/mL
same,MFC,Candida albicans [2],25 µg/mL
